Assay [1] relates to Staphylococcus aureus. As to the kind of experiment: Antimicrobial activity against vancomycin-intermediate-, methicillin-resistant Staphylococcus aureus 555 assessed as time required to induce sub-MIC effect at 0.4 times MIC […] by plate counting method. Type of assay: functional. The method, boiled down:
(§1)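 SME, viable plate count method: no prior drug exposure. About 5 × 10^6 CFU/ml in Mueller-Hinton broth at 35°C received 0.2, 0.3 or 0.4× MIC, alongside a drug-free tube. Counts were taken at the start, then every 2 h until McFarland no. 1 turbidity, as log10 CFU/ml against time. Two separate experiments, each with a new inoculum.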

Assay [2] concerns Staphylococcus aureus. As to the kind of experiment: Antimicrobial activity against vancomycin-intermediate-, methicillin-resistant Staphylococcus aureus 1984 assessed as time required to induce sub-MIC effect at 0.4 times MIC […] by plate counting method. Type of assay: functional. The procedure, abridged:
as §1

For assay [3], the system named is Staphylococcus aureus. In words: Antimicrobial activity against vancomycin-intermediate-, methicillin-resistant Staphylococcus aureus 1984 assessed as time required to induce post antibiotic sub-MIC effect at 0.4 times MIC […] by plate counting method. Type of assay: functional. The procedure, abridged: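 PAE was first induced with 10× MIC for 1 h at 35°C (inoculum about 5 × 10^6 CFU/ml, Mueller-Hinton broth) and ended by 1:1,000 dilution. Cultures were then split and given 0.2, 0.3 or 0.4× MIC, with one tube left without drug. Viable counts were taken before exposure, after dilution, then every 2 h until McFarland no. 1 turbidity. Two separate experiments, each with a new inoculum.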

For assay [4], the system named is Staphylococcus aureus. As to the kind of experiment: Antimicrobial activity against vancomycin-resistant-, methicillin-resistant Staphylococcus aureus 510 assessed as post-antibiotic effect at 10 times MIC pre-exposed for 1 hr by plate counting method. Type of assay: functional. The procedure, abridged:
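Direct colony suspensions (~5 × 10^6 CFU/ml) were exposed to 10× MIC for 1 h at 35°C with shaking in Mueller-Hinton broth, then diluted 1:1,000 to remove drug. Viable plate counts were taken before exposure, at 0 h, then every 2 h until turbidity reached McFarland 1. PAE = T − C, the time for counts to rise 1 log10 versus the unexposed control. Two separate experiments were run.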

Another assay concerns Enterococcus faecium. As to the kind of experiment: Antimicrobial activity against Enterococcus faecium HMC 588 assessed as time required to induce sub-MIC effect at 0.2 times MIC exposed for 2 hrs by plate counting method. Type of assay: functional. The method, boiled down: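 Unexposed Mueller-Hinton broth cultures (about 5 × 10^6 CFU/ml, 35°C) were handled as in the PA-SME set but without the 10× MIC pre-exposure. They were diluted 1:1,000, then given telavancin at final 0.2, 0.3 or 0.4× MIC, with a drug-free control. Viable counts were taken every 2 h until McFarland no. 1 turbidity. Effect duration comes from log10 CFU/ml-time plots; two separate experiments with new inocula.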

Assay [5] concerns Staphylococcus aureus. In words: Antimicrobial activity against vancomycin-susceptible-, methicillin-resistant Staphylococcus aureus 1307 assessed as time required to induce post antibiotic sub-MIC effect at 0.2 times MIC pre-exposed to Telavancin […] by plate counting method. Type of assay: functional. The method, boiled down:
(§2)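 After 1 h preexposure to 10× MIC at 35°C and 1:1,000 dilution, cultures were split, and drug was re-added to final 0.2, 0.3 or 0.4× MIC, with a drug-free tube. Viable counts were taken every 2 h until McFarland 1 turbidity. Duration was derived from log10 CFU/ml versus time curves. Two experiments were run, each with a new inoculum.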

Assay [6] concerns Staphylococcus aureus. In words: Antimicrobial activity against vancomycin-resistant-, methicillin-resistant Staphylococcus aureus 510 assessed as time required to induce post antibiotic sub-MIC effect at 0.3 times MIC […] by plate counting method. Type of assay: functional. The method, boiled down:
as §2

In assay [7] the test system is Staphylococcus aureus. In words: Antimicrobial activity against vancomycin-intermediate-, methicillin-resistant Staphylococcus aureus 1984 assessed as time required to induce post antibiotic sub-MIC effect at 0.2 times MIC pre-exposed to Telavancin for 1 hr by plate counting method.

The structures appear in SMILES notation.

In the case of `CCCCCCCCCCNCCN[C@@]1(C)C[C@H](O[C@H]2[C@H](Oc3c4cc5cc3Oc3ccc(cc3Cl)[C@@H](O)[C@@H](NC(=O)[C@@H](CC(C)C)NC)C(=O)N[C@@H](CC(N)=O)C(=O)N[C@H]5C(=O)N[C@H]3C(=O)N[C@H](C(=O)N[C@H](C(=O)O)c5cc(O)c(CNCP(=O)(O)O)c(O)c5-c5cc3ccc5O)[C@H](O)c3ccc(c(Cl)c3)O4)O[C@H](CO)[C@@H](O)[C@@H]2O)O[C@@H](C)[C@H]1O` [TELAVANCIN], the PAE with Staphylococcus aureus [1] is 4.3 h; in the assay on Staphylococcus aureus [2] it was 10 h; in the assay with Staphylococcus aureus [3], more than 10 h; in the assay with Staphylococcus aureus [4], 1.3 h; with Enterococcus faecium, 1.2 h; in the assay on Staphylococcus aureus [5] it was 6 h. In addition, the values for the PAE with Staphylococcus aureus [6] and with Staphylococcus aureus [7] were 6 h and 6.8 h, respectively.

These data come from ChEMBL document CHEMBL1629663, “Postantibiotic effects of telavancin against 16 gram-positive organisms” (Antimicrob Agents Chemother, 2009).
